CHRM5 PAM – CHRM5 positive allosteric modulation; CHO-K1 hM5, Fluo-8 calcium, ACh EC20 PAM; 0% = ACh EC20, 100% = ACh EC100; AID 624038; 0.3% of 360,000 active; activation, % at 3 µM; P08912;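 active means activation above the run cutoff, the mean activation of all test compounds plus 3 SD, cut at about 18% in these data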
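System: CHO-K1 cell line with stable human muscarinic M5 receptor expression | Also added: EC20 acetylcholine as agonist stimulus | Compound: One concentration, 3 µM final (nominal) | Timing: Fluo-8 loading 80 min at 37 °C plus 30 min room temperature | Measured by: Fluo-8 calcium dye fluorescence, kinetic read | Read-out basis: % activation, ACh-normalized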
CHRM4 PAM – CHRM4 positive allosteric modulation; P08173; CHO-K1 hM4/Gqi5, Fluo-8 calcium fluorescence, ACh EC20; 0% = ACh EC20, 100% = maximal ACh; activation, % at 3 µM; 0.4% of 360,000 active; AID 624126;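 active means activation above its plate's cutoff, the mean activation of sample wells plus 3 SD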
Target sequence (P08173 whole entry, looked up): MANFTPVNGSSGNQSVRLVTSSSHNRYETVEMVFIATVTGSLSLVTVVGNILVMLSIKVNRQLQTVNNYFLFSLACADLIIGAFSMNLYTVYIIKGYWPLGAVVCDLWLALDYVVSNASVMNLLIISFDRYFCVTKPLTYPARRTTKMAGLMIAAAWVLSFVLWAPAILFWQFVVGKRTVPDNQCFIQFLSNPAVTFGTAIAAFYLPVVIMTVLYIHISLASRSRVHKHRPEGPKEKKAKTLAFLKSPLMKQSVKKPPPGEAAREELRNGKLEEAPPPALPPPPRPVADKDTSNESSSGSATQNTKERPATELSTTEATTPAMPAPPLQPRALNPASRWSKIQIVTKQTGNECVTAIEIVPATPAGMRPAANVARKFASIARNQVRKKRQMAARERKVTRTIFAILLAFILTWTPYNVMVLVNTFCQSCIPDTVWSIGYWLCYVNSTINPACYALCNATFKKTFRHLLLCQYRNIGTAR
M5 ag – CHRM5 agonism in calcium assay. AID 624037. CHO-K1 hM5 cells, Fluo-8 calcium fluorescence; 0% DMSO wells, 100% maximal acetylcholine response. P08912. 0.19% of 360,000 active. activation, % at 3 µM;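 active means activation above the run's mean over test compounds plus 3 SD, cut at about 23% in these data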;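 further: signal is peak over basal fluorescence ratio across the kinetic read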
M4 antag – blocks acetylcholine activation of human M4 receptor. P08173. 0.73% of 360,000 active. CHO-hM4 cells, ACh EC80, Fluo-8 calcium fluorescence. AID 624125. inhibition, % at 3 µM;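 active means inhibition above its plate's cutoff, the mean inhibition of sample wells plus 3 SD, cut at about 27% in these data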;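 further: 0% = acetylcholine EC80 with DMSO and 100% = DMSO without agonist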
CHRM5 antagonist – blocks acetylcholine activation of human M5 receptor. P08912. CHO-hM5 cells, Fluo-8 calcium fluorescence, ACh EC80. inhibition, % at 3 µM. 0.59% of 360,000 active. AID 624040;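 active means inhibition above a per-plate cutoff, the mean of that plate's test compounds plus 3 SD, cut at about 27% in these data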;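 further: 0% = acetylcholine EC80 with DMSO and 100% = DMSO without agonist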
CHRM4 agonist – CHRM4 agonism in calcium assay; P08173; CHO-K1 hM4/Gqi5, Fluo-8 calcium fluorescence; vehicle 0%, full acetylcholine response 100%; activation, % at 3 µM; 0.14% of 360,000 active; AID 624127;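 active means activation above the run mean over all test wells plus 3 SD, cut at about 32% in these data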;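 further: peak over basal fluorescence ratio per well then scaled between controls; 0% = DMSO wells and 100% = acetylcholine at EC100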
An asterisk follows results filed as active; ! = a repeat was not active. Shown are actives, neighbours in structure and some others; about 1.9% of the full set was active somewhere.

SMILES	CHRM5 PAM	CHRM4 PAM	M5 ag	M4 antag	CHRM5 antagonist	CHRM4 agonist
O=C(OCc1nnc(-c2ccccc2)o1)C1CC(=O)N(CCc2ccccc2)C1 (stereo not drawn)	2	25*	4	-10	4	4
CNC(=O)c1ccc(NC(=O)C2CCN(c3ncnc4sc(C)c(C)c34)CC2)cc1	-12	9	-1	70*	19	72*
CCOc1ccccc1NC(=O)C(OC(=O)c1ccc(N(C)C)cc1)c1ccccc1 (stereo not drawn)	-5	1	-2	3	3	0
COc1cc2c(cc1OC)C(C(=O)Nc1ccc3c(c1)OCCO3)C(c1cccnc1)N(C)C2=O (stereo not drawn)	-7	1	-6	7	-1	0
Cc1ccccc1C(=O)N1CCN(S(=O)(=O)c2cccs2)CC1	2	0	-1	27*	-8	0
Cn1ccnc1C1CCCCN1Cc1nc(Cc2cccc(C(F)(F)F)c2)no1 (stereo not drawn)	-15	-21	-11	39*	-5	3
NC(=O)CN1CCOCCOCCN(CC(N)=O)CCOCCOCC1	5	3	1	101*	-5	0
C[C@@H]1C(c2ccccc2)=NN(c2ccc(Br)cc2)[C@H]1C(=O)N1CCOC1=O	6	-2	-1	-9	-7	0
CS(=O)(=O)N1CCCC(C(=O)Nc2cccc(F)c2)C1 (stereo not drawn)	18*	-1	6	-15	-5	1
COc1ccc2c(c1)[C@H]1[C@H](CO2)[C@H](c2ccccc2)[C@]2(C)C(=O)Nc3cc(Cl)ccc3C(=O)N12	-15	-8	-3	18	19	1
O=C(Nc1nnc(-c2ccco2)o1)c1ccc(S(=O)(=O)N2CCCC2)cc1	7	2	0	5	-15	1
Cn1nnnc1SCC(=O)NCCc1ccc(Cl)cc1	11	5	-3	3	-5	1
CC(=O)c1ccc(N2CCN(c3ccccc3O)CC2)c([N+](=O)[O-])c1	-16	-17	8	12	31*	31
CCn1c(N2CCN(S(=O)(=O)CC)CC2)nc2ccccc21	6	7	-1	-8	3	1
COc1ccc(N=Nc2ccc(O)c3ncccc23)cc1	6	-2	6	-5	1	1
Cc1nc2nc(C)n(CCN3CCOCC3)c(=O)c2c(-c2cccc([N+](=O)[O-])c2)c1C(=O)CCCCCCCCCCN1CCC(c2ccccc2)(c2ccccc2)CC1	-44	-12	-6	95*	96*	21
Cc1ccc2nc(-c3ccc(NC(=O)C(C)Sc4nncs4)cc3)sc2c1 (stereo not drawn)	-3	5	6	29*	8	8
COc1nc(OCCNC(=O)Nc2ccccc2)nc(N(C)C)n1	-2	-1	3	-4	-1	1
CCN(c1ccccc1)S(=O)(=O)c1ccc(C(=O)NC2CCN(Cc3ccccc3)CC2)cc1	-43	-12	0	46*	22	25
CCCC(=O)Nc1ccc(C(=O)NNC(=S)NC(=O)c2cccs2)cc1	-1	13	1	-9	-2	0
COC(=O)C1=C(C)NC2=C(C(=O)CC(C)(C)C2)C1c1ccccn1 (stereo not drawn)	4	13	-1	-9	1	1
COc1ccc(Cl)cc1S(=O)(=O)n1c([N+](=O)[O-])cnc1C	-2	5	4	7	-4	0
O=C(Oc1cccc(C(=S)N2CCOCC2)c1)c1ccc([N+](=O)[O-])cc1	-2	1	0	-4	13	3
NNC(=O)C1CCCN1S(=O)(=O)c1ccc(Cl)cc1 (stereo not drawn)	-6	-4	-2	10	14	1
Cc1cc(N2CCC(C)CC2)c(F)cc1[N+](=O)[O-]	4	1	3	-3	-11	0
SMILES	CHRM5 PAM	CHRM4 PAM	M5 ag	M4 antag	CHRM5 antagonist	CHRM4 agonist
COc1ccc(-c2cn(-c3ccc(C)cc3)c(=O)n2CC(=O)Nc2cccc(F)c2)cc1	26*	-1	-8	-20	-4	2
O=S(=O)(c1ccccc1OC(F)(F)F)N1CCN(c2ccnc3cc(Cl)ccc23)CC1	2	0	-6	2	12	0
O=C(NNC1=NCCCCC1)c1cccc([N+](=O)[O-])c1	19*	10	1	-3	-9	1
C[C@H](CO)N1C[C@H](C)[C@@H](CN(C)C(=O)Nc2ccccc2)Oc2ccc(NS(=O)(=O)c3ccccc3)cc2C1=O	7	2	-3	2	16	-1
COC(=O)c1ccc2nc(-c3ccccc3)c(Cc3cccc(F)c3)n2c1	-24	0	-6	8	10	-1
CC1Cc2ccccc2N1S(=O)(=O)c1cnc[nH]1 (stereo not drawn)	43*	7	5	-2	-4	1
COc1ccc(S(=O)(=O)N2CCc3ccccc32)cc1C(=O)Nc1ccc(C(N)=O)cc1	-37	-8	-3	4	37*	10
O=C(NC1CCCc2ccccc21)c1cccnc1 (stereo not drawn)	-1	4	-6	0	0	1
Cc1ccc(CNC(=O)COC(=O)c2ccc(S(=O)(=O)N3CCCC3)cc2)cc1	22*	2	-8	0	2	2
CCn1c(N)c(C(=O)Nc2ccccc2C(=O)OC)sc1=S	8	37*	-1	-14	3	1
CCN1CCN(CC(=O)N2c3ccccc3CC2C)CC1 (stereo not drawn)	6	2	-2	3	-9	0
CCc1ccc2c(c1)Sc1ccccc1CC2N1CCN(C)CC1 (stereo not drawn)	-29	-72	-12	33*	9	25
COc1ccccc1NC(=O)CSc1nnc(-c2ccncc2)o1	23*	6	-2	-9	-3	2
CCOc1cccc(C2C(C(=O)c3cccs3)=C(O)C(=O)N2Cc2cccnc2)c1 (stereo not drawn)	29*	11	7	-2	18	1
CCCCOc1ccc(N=Nc2ccc(N)nc2N)cn1	-1	-6	-1	10	14	0
O=C(Nc1ccccc1C(=O)Nc1nnc(C(F)(F)F)s1)c1ccccc1	-24	-4	1	-10	36*	10
CN(Cc1c(C(=O)N/N=C/c2ccc(O)cc2)nnn1-c1nonc1N)C1CCCCC1	4	-1	2	-4	-19	0
CCCCN(C)c1c(C)nc2ccc(C(=O)NCCOc3ccc(OC)cc3)cn12	-24	-9	0	10	29*	12
COc1ccc(C(=O)c2coc3ccc(OC(C)=O)cc23)cc1	-10	-7	-4	5	29*	3
CC(=O)N1CCCc2cc(S(=O)(=O)N3CCCC(C(=O)N4CCN(c5cc(C)ccc5C)CC4)C3)ccc21 (stereo not drawn)	-18	-27	2	-14	21	37*
C[C@@H]1CN([C@H](C)CO)C(=O)CCCn2nncc2CO[C@H]1CN(C)S(C)(=O)=O	8	-16	0	101*	-9	-3
